Measurements as given in ChEMBL document CHEMBL3596131, “Discovery of a novel trans-1,4-dioxycyclohexane GPR119 agonist series” (Bioorg Med Chem Lett, 2015).
Calls of active or inactive are those of the source. The rule behind the calls is not given here.

How the values were obtained:
[1] = molecular target: T1, Glucose-dependent insulinotropic receptor (Rattus norvegicus) (UniProt Q7TQN8); assay: Agonist activity at rat GPR119 by HTRF cAMP assay relative to AR231453; format: functional
T1 sequence (whole entry): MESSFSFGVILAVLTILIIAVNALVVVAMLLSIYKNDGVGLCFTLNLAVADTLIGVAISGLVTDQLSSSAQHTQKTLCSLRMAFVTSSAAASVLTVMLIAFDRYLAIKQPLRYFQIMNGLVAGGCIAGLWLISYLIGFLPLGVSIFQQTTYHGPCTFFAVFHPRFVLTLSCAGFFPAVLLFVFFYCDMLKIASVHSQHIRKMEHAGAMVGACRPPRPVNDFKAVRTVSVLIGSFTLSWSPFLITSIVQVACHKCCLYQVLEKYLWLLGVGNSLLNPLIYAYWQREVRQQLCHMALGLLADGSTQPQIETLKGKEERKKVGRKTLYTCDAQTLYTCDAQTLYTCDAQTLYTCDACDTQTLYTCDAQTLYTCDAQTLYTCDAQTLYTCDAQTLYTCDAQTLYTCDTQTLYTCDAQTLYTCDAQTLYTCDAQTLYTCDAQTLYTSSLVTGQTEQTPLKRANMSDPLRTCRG

[2] = molecular target: T2, Glucose-dependent insulinotropic receptor (Homo sapiens, UniProt Q8TDV5); assay: Agonist activity at human GPR119 by HTRF cAMP assay; format: functional
T2 sequence (Q8TDV5 whole entry): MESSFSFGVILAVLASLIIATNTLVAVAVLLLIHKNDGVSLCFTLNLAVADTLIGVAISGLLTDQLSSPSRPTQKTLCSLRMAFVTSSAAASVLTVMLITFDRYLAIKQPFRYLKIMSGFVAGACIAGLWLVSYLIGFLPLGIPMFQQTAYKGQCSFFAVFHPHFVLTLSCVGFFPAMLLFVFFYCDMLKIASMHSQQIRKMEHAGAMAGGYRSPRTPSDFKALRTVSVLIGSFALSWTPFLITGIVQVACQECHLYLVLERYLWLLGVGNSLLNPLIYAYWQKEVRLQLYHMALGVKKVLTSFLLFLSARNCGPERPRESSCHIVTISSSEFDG

[3] = molecular target: T3, Glucose-dependent insulinotropic receptor (Homo sapiens) (UniProt Q8TDV5); assay: Agonist activity at human GPR119 by HTRF cAMP assay relative to AR231453; format: functional
T3 sequence (whole entry): T2 sequence (Q8TDV5 whole entry)

[4] = molecular target: T2, Glucose-dependent insulinotropic receptor; assay: Agonist activity at human GPR119 by serum shift assay
Procedure, shortened: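 HTRF cAMP read-out with cells plated overnight; growth medium swapped for fetal bovine serum-containing medium. Compounds serially diluted in DMSO, then in PBS with IBMX and 0.1% BSA to 2× concentration (1% DMSO) before addition. Potency compared with and without serum.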

[5] = molecular target: T4, Glucose-dependent insulinotropic receptor (Rattus norvegicus, UniProt Q7TQN8); assay: Agonist activity at rat GPR119 by HTRF cAMP assay; format: functional
T4 sequence (Q7TQN8 whole entry): T1 sequence (whole entry)

Mus musculus [6] = assay: In vivo activation of GPR119 in normoglycemic 129SVE mouse assessed as increase in GIP level in plasma at 30 mg/kg, po measured after 45 mins relative to vehicle-treated control; format: functional, organism-based
Procedure, shortened: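 Normoglycemic male 129SVE mice dosed orally (3 and 30 mg/kg); plasma GIP measured 45 min after dosing versus vehicle-treated controls; AR231453 at 30 mg/kg as reference agonist.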

[7] = Half life in human liver microsomes; format: ADME
[8] = Half life in mouse liver microsomes; format: ADME
[9] = Half life in rat liver microsomes; format: ADME
Mus musculus [10] = assay: Antidiabetic activity in normoglycemic 129SVE mouse assessed as suppression of plasma glucose AUC at 3 mg/kg, po administered 30 mins prior to glucose challenge measured over 120 mins by OGTT; format: functional, organism-based
Rattus norvegicus [11] = assay: Antidiabetic activity in Zucker diabetic fatty rat assessed as suppression of plasma glucose AUC at 3 mg/kg administered 60 mins prior to glucose challenge by OGTT relative to vehicle-treated control; format: functional
Mus musculus [12] = assay: Antidiabetic activity in normoglycemic 129SVE mouse assessed as […] administered 30 mins prior to glucose challenge measured over 120 mins by OGTT; format: functional, organism-based
Rattus norvegicus [13] = organism: Rattus norvegicus; assay: Toxicity in rat assessed as physical mobility impairment; format: organism-based; conditions: in vivo

SMILES	Emax [1] [%]	EC50 [2] [nM]	Emax [3] [%]	EC50 [5] [nM]	also measured
CC(C)(C)OC(=O)N1CCC(O[C@H]2CC[C@H](Oc3cnc(C#N)cn3)CC2)CC1	100	8.3	110	28.4	EC50 [4]: 144 nM
CC(C)(C)OC(=O)N1CCC(O[C@H]2CC[C@H](Oc3ccc(S(C)(=O)=O)c(F)c3)CC2)CC1	109	52	106	167	–
CC(C)(C)OC(=O)N1CCC(O[C@H]2CC[C@@H](Oc3ccc(S(C)(=O)=O)cc3)CC2)CC1	121	–	120	1390	–
Cc1nc(S(C)(=O)=O)ccc1Oc1ncnc(OC2CCN(C(=O)OC3(C)CC3)CC2)c1F	93	–	94	–	–
CC(C)(C)OC(=O)N1CCC(OC2CCC(Oc3ccc(S(C)(=O)=O)cc3)CC2)CC1 (mixture of isomers)	–	> 200	–	–	–
CS(=O)(=O)c1cnc(O[C@H]2CC[C@H](OC3CCN(C(=O)OC4CCOC4)CC3)CC2)cn1 (stereo not given in full)	109	427	105	1500	–
CC(C)(C)OC(=O)N1CCC(O[C@H]2CC[C@H](Oc3ccc(S(C)(=O)=O)cc3F)CC2)CC1	119	8.5	113	61	EC50 [4]: 227 nM
CS(=O)(=O)c1cnc(O[C@H]2CC[C@H](OC3CCN(CC4(F)CCCC4)CC3)CC2)cn1	119	101	–	922	–
CC(C)c1noc(C2CCN(c3ncnc(Nc4ccc(S(C)(=O)=O)cc4F)c3[N+](=O)[O-])CC2)n1	–	–	–	–	Activity (Mus musculus [6]): Active
CC(C)(C)OC(=O)N1CCC(O[C@H]2CC[C@H](Oc3ccc(S(C)(=O)=O)cn3)CC2)CC1	108	47	111	110	–
CS(=O)(=O)c1cnc(O[C@H]2CC[C@H](OC3CCN(CC4(C(F)(F)F)CCCC4)CC3)CC2)cn1	88	48.8	37	101	–
CCC(F)(F)C(=O)N1CCC(O[C@H]2CC[C@H](Oc3cnc(S(C)(=O)=O)cn3)CC2)CC1	126	5.3	107	66.9	half-life [7]: > 1 h; half-life [8]: 0.05 h; EC50 [4]: 28.7 nM; half-life [9]: > 1 h
CC(C)(C)OC(=O)N1CCC(O[C@H]2CC[C@H](Oc3ccc(S(C)(=O)=O)nn3)CC2)CC1	86	651	97	1160	–
CC1(OC(=O)N2CCC(O[C@H]3CC[C@H](Oc4cnc(S(C)(=O)=O)cn4)CC3)CC2)CC1	123	25.9	118	138	–
CC(C)S(=O)(=O)c1cnc(O[C@H]2CC[C@H](OC3CCN(C(=O)OC(C)(C)C)CC3)CC2)cn1	128	18.5	109	54	–
CS(=O)(=O)c1cnc(O[C@H]2CC[C@H](OC3CCN(C(=O)OC(CF)CF)CC3)CC2)cn1	128	65.1	114	467	half-life [7]: > 1 h; half-life [8]: > 1 h; half-life [9]: > 1 h
CS(=O)(=O)c1cnc(O[C@H]2CC[C@H](OC3CCN(CC(F)(F)F)CC3)CC2)cn1	105	776	91	1960	–
CC(C)OC(=O)N1CCC(O[C@H]2CC[C@H](Oc3ccc(S(C)(=O)=O)nc3)CC2)CC1	125	13	101	201	–

SMILES	Emax [1] [%]	EC50 [2] [nM]	Emax [3] [%]	EC50 [5] [nM]	also measured
CS(=O)(=O)c1cnc(O[C@H]2CC[C@H](OC3CCN(C(=O)C4(C(F)(F)F)CCCC4)CC3)CC2)cn1	124	38.4	95	108	–
C[C@H](CF)OC(=O)N1CCC(O[C@H]2CC[C@H](Oc3cnc(S(C)(=O)=O)cn3)CC2)CC1	115	36.8	108	317	–
N[C@@H](CC(=O)N1CCn2c(nnc2C(F)(F)F)C1)Cc1cc(F)c(F)cc1F [SITAGLIPTIN]	–	–	–	–	Activity (Mus musculus [10]): Active; Activity (Rattus norvegicus [11]): 57%
C[C@@H](CF)OC(=O)N1CCC(O[C@H]2CC[C@H](Oc3cnc(S(C)(=O)=O)cn3)CC2)CC1	123	31.1	105	356	–
CC(C)(C)OC(=O)N1CCC(OC2CCCC(Oc3ccc(S(C)(=O)=O)cc3)C2)CC1 (mixture of isomers)	–	> 100000	–	–	–
C[C@H](OC(=O)N1CCC(O[C@H]2CC[C@H](Oc3cnc(S(C)(=O)=O)cn3)CC2)CC1)C(F)(F)F	125	4.8	112	49.9	half-life [7]: > 1 h; half-life [8]: > 1 h; EC50 [4]: 53 nM; half-life [9]: > 1 h; Activity (Mus musculus [12]): inactive
CS(=O)(=O)c1cnc(O[C@H]2CC[C@H](OC3CCN(C(=O)Oc4ccccc4)CC3)CC2)cn1	104	9.6	116	71.8	–
CC(C)(C)OC(=O)N1CCC(O[C@H]2CC[C@H](Oc3ccc(C#N)cc3)CC2)CC1	106	8.6	116	45	EC50 [4]: 334 nM
CS(=O)(=O)c1cnc(O[C@H]2CC[C@H](OC3CCN(CC4(C(F)(F)F)CCC4)CC3)CC2)cn1	99	54.8	96	80	–
CS(=O)(=O)c1cnc(O[C@H]2CC[C@H](OC3CCN(C(=O)OC(C(F)(F)F)C(F)(F)F)CC3)CC2)cn1	121	1.2	104	10.9	half-life [7]: > 1 h; half-life [8]: > 1 h; Activity (Rattus norvegicus [13]): Dose-dependent effect; EC50 [4]: 45.2 nM; half-life [9]: > 1 h
COc1c(Nc2ccc(S(C)(=O)=O)nc2C)ncnc1OC1CCN(C(=O)OC(C)C)CC1	89	–	75	–	–
CC(C)(C)OC(=O)N1CCC(O[C@H]2CC[C@H](Oc3ccc(S(C)(=O)=O)cc3)CC2)CC1	120	16.1	115	94	–
CC(C)OC(=O)N1CCC(O[C@H]2CC[C@H](Oc3cnc(S(C)(=O)=O)cn3)CC2)CC1	120	13.7	110	119	half-life [7]: > 1 h; half-life [8]: > 1 h; EC50 [4]: 92.7 nM; half-life [9]: > 1 h
CS(=O)(=O)c1cnc(O[C@H]2CC[C@H](OC3CCN(C(=O)C4(C(F)(F)F)CC4)CC3)CC2)cn1	140	107	107	1380	–
CS(=O)(=O)c1cnc(O[C@H]2CC[C@H](OC3CCN(CC4(C(F)(F)F)CC4)CC3)CC2)cn1	124	62.6	116	163	half-life [7]: 0.35 h; half-life [8]: 0.617 h; half-life [9]: > 1 h
Cc1nc(S(C)(=O)=O)ccc1O[C@H]1CC[C@H](OC2CCN(C(=O)OC(C)C)CC2)CC1	114	11	108	89	–
CC(C)(C)OC(=O)N1CCC(O[C@H]2CC[C@H](Oc3cnc(S(C)(=O)=O)cn3)CC2)CC1	110	5.9	110	64	EC50 [4]: 94 nM
Cc1nc(O[C@H]2CC[C@H](OC3CCN(C(=O)OC(C)(C)C)CC3)CC2)ccc1C(=O)N(C)C	111	262	121	400	–
